HTRA1 inh = inhibitors of human serine peptidase HTRA1; recombinant HTRA1, FP-rhodamine activity-based probe, fluorescence polarization; inhibition, % at 5.96 µM; 340,000 compounds, 0.5% hits; AID 504803; Q92743; in the data active means inhibition above about 36%
Target sequence (Q92743 whole entry, looked up): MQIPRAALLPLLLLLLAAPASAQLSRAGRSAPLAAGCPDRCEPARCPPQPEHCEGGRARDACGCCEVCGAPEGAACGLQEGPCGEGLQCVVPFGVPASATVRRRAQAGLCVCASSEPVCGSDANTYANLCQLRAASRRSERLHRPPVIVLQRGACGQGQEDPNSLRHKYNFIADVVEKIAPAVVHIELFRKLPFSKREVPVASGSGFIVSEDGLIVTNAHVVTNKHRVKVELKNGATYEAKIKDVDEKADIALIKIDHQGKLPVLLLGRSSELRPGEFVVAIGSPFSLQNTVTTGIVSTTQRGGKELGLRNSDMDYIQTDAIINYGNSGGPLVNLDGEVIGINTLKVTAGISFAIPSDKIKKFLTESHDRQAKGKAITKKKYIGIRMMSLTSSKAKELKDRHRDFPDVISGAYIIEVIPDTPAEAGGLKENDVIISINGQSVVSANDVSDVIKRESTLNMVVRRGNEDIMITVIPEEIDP
Tn6 DDE FP = disrupts Tn6 cyclic peptide binding to fibrin D-Dimer-E complex. 370,000 compounds, 0.21% hits. Fibrin DD(E) TRITC-Tn6 fluorescence polarization displacement. inhibition, % at 8.3 µM. P02675;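 active means inhibition above a per-campaign cutoff: mean of compounds within control limits plus 3 SD, cut at about 15% in these data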
Tn7 DDE FP = DD(E)-Tn7 binding inhibition, primary FP screen; AID 720508; FP displacement of FITC-Tn7 peptide from fibrin DD(E); 0% = median of compound wells per plate; P02675; 370,000 compounds, 0.13% hits; inhibition, % at 8.3 µM;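 active means inhibition above the mean of compounds falling within the control limits plus 3 SD of them, cut at about 14% in these data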
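System: human fibrin DD(E); quantity: Fibrin-DD(E) at 2 µM final; also added: fluorescent Tn7 probe at 0.1 µM; compound dosing: single nominal test concentration of 8.3 µM per compound; schedule: 10 min preincubation, 3 h with tracer, room temperature; detection: fluorescence polarization of the labelled Tn7 tracer; repeats: one replicate per compound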
mABHD4 FP = ABHD4 (mouse) inhibition, primary FP screen; purified mABHD4, FP-Rh probe fluorescence polarization; 370,000 compounds, 0.54% hits; inhibition, % at 8.92 µM; Q8VD66; AID 720543;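 active means inhibition exceeding the mean over every tested compound plus 3 SD, cut at about 30% in these data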
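Material: mouse ABHD4 enzyme, wild type; Benchmarks: S159A mutant high control, sample median low control; Buffer or medium: HEPES pH 7.0, NaCl, Pluronic buffer; Signal: fluorescence polarization; Read-out: percent inhibition of probe binding, normalized to plate controls; Timing: pre-incubation 45 min, probe exposure 60 min, at 25 °C; Dosing: 8.92 µM, single dose.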
SIAE primary = inhibitors of human sialic acid acetylesterase SIAE; Q9HAT2; SIAE FP-Rh probe binding, fluorescence polarization; inhibition, % at 9.66 µM; 370,000 compounds, 0.69% hits; AID 1053197;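 active means inhibition above a cutoff: mean of compounds within the control limits plus 3 SD of those, cut at about 17% in these data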
TCR-CD3 inh = blocks the human TCR-CD3 interaction; 360,000 compounds, 0.37% hits; inhibition, % at 9.4 µM; TAMRA-labeled TCR probe fluorescence, biochemical; AID 651800; in the data active means inhibition above about 19%;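 further: recombinant mutant TCR 2C K166C tagged with TAMRA read by polarization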
SIAE inh conf = human SIAE inhibition, confirmation. 2,300 compounds, 13% hits. SIAE FP-Rh activity-based probe, fluorescence polarization. inhibition, % at 9.66 µM. shares compounds with SIAE primary;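 active means mean inhibition of the replicates above the hit cutoff set in the primary screen, cut at about 17% in these data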;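 further: inhibitors lower polarization as more probe stays unbound to SIAE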
Numbers stand for hits; – = inactive; · = no result shown. Hits are enriched below; roughly 1.8% of the tested compounds scored in any of these assays.

SMILES	HTRA1 inh	Tn6 DDE FP	Tn7 DDE FP	mABHD4 FP	SIAE primary	TCR-CD3 inh	SIAE inh conf
Cc1ccc(-n2ncc3c(N4CCN(c5ccccc5)CC4)ncnc32)c(C)c1	–	–	–	–	17.8	–	–
Cc1ccc(N/N=C(\C#N)C(N)=S)c(C)c1	–	–	–	–	54	–	–
CC1CCCN(CCOc2cccc(Oc3ccccc3)c2)C1 (stereo not drawn)	–	–	–	–	–	–	·
CCCc1cc(=O)oc2cc(C)cc(OCC(=O)NCc3cccnc3)c12	–	–	–	–	17.5	–	–
O=c1[nH][nH]c(=O)n1-c1ccccc1	–	–	–	–	20.5	–	–
COc1cc([N+](=O)[O-])c(OC)cc1Nc1ccccc1C(=O)O	·	–	–	–	–	–	·
Cc1ccc(S(=O)(=O)N2CCOCC2)cc1C(=O)NCc1ccccc1CN1CCCC1	–	–	–	–	–	–	·
COC(=O)[C@]12C[C@H](CC(=O)N3CCN(C(=O)c4ccco4)CC3)C(=O)N(Cc3ccc(Cl)cc3Cl)C1=C[C@H](COCc1ccccc1)O[C@@H]2C	·	–	–	–	–	·	·
CN(C)c1ccc(NC(=O)CSc2nnc(C3CCCCC3)n2N)cc1	–	–	–	–	20	–	–
CCN1C(=O)[C@@H]2[C@@H]3CN(S(=O)(=O)c4ccc(C)cc4)[C@@H](c4ccccc4Cl)[C@@H]3C(=O)C[C@@H]2C1=O	·	–	–	–	–	–	·
Cc1cc(C(=O)COC(=O)c2ccc[nH]c2=O)c(C)n1C1CC1	–	–	–	–	23	–	–
C=CCNc1nc(NCc2ccc(NC(C)=O)cc2)c2sc(-c3ccccc3)cc2n1	·	–	–	–	39	–	37
C[C@H](O)[C@@H]1CN2CCc3c([nH]c4ccccc34)[C@@H]2C[C@@H]1N(C)C(=O)Nc1cccc2ccccc12	·	–	–	–	21.9	–	–
COc1ccccc1CNc1nc(NCc2ccccc2OC)c2sccc2n1	·	–	–	–	20.2	–	–
COc1cc(/C=N/Nc2ccc([N+](=O)[O-])cc2S(=O)(=O)N2CCOCC2)cc(OC)c1OC	–	–	–	–	–	–	·
O=C(OCc1cn(Cc2cccc(F)c2F)nn1)N1CCCC1	·	–	–	–	–	·	·
COc1ccc(-c2[nH]c(-c3cc(OC)c4c(c3)OCO4)nc2-c2ccccc2)cc1	–	–	–	–	26	–	–
CC(=O)c1cccc(S(=O)(=O)N2CCC(C(=O)Oc3ccc(-c4nnco4)cc3)CC2)c1	–	–	–	–	22	–	–
O=C(CNC(=O)C1CCCCC1)Nc1cc(Cl)ccc1Cl	–	–	–	–	–	–	·
O=C(NCc1ccc(F)cc1)c1cc(C2CCCCN2S(=O)(=O)Cc2ccccc2)on1 (stereo not drawn)	·	–	–	–	–	–	·
CCOC(=O)N1CCN(C(=O)CSc2ncccn2)CC1	–	–	–	–	18.9	–	–
COc1cc(C(=O)NCC(=O)N/N=C/c2cccc(OC(=O)c3ccco3)c2)cc(OC)c1OC	–	–	–	–	–	–	·
O=C1NC(=Nc2ccc(O)cc2)S/C1=C/c1ccco1	–	–	–	–	–	–	·
O=C1CCC(C(=O)Nc2cccc(S(=O)(=O)Nc3ccccc3F)c2)=NN1	–	–	–	–	23.8	–	–
CCN(CC)c1ccc(/C=N/N2CCN(Cc3ccccc3Cl)CC2)c(O)c1	–	–	–	–	22.0	–	–
COc1cc(C(=O)N/N=C/c2cn(Cc3ccccc3)c3ccccc23)ccc1O	–	–	–	–	25	–	–
O=C(CN(Cc1ccc(F)cc1)C(=O)CCC(=O)Nc1nccs1)NCC1CCCO1 (stereo not drawn)	–	–	–	–	–	–	·
S=C(NCC1CCCO1)Nc1ccc(Cl)cc1 (stereo not drawn)	–	–	–	–	–	–	·
O=C(Cc1ccccc1)c1ccccc1C(=O)N1CCCCC1	–	–	–	–	–	–	·

Bioassay records (PubChem)
